According to ChEMBL document CHEMBL1123221, “Dihydropyridazinone cardiotonics: the discovery and inotropic activity of 1,3-dihydro-3,3-dimethyl-5-(1,4,5,6-tetrahydro-6-oxo-3-pyridazinyl)-2H -indol-2-one” (J Med Chem, 1986):

Columns and labels:
Canis familiaris [1] = experiment: Evaluated for percent decrease in maximum arterial blood pressure in anesthetized dogs; assay type: functional, Canis lupus familiaris
How it was run: (§1)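 Right ventricular contractility measured by strain-gauge arch at 50 g tension; femoral arterial pressure and heart rate also recorded. Increasing log doses given iv at 5-min intervals, with peak responses recorded. ED50 by linear regression (mean ± SEM). Heart rate and MAP are % changes at the inotropic ED50.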

Canis familiaris [2] = experiment: Tested for cardiovascular contractility in anesthetized dogs; assay type: functional; settings: Canis lupus familiaris; how it was run: as §1
Felis catus [3] = species on record: Felis catus; experiment: Compound was evaluated for inotropic activity in cat papillary muscles at concentration of (10e -5)M; assay type: functional, Papillary muscle
How it was run: (§2)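 Isolated cat papillary muscles under 1.0 g base-line tension, field-stimulated with square-wave pulses (2.0 ms, 12/min, 20% above threshold). Equilibrated 60 min. Each muscle was checked with 10^-6 M isoproterenol for 3 min and rejected if the response was under 120% of control, then washed and stabilized 30 min. Test compound given cumulatively (10^-7–10^-4 M) at 30-min intervals; contractility increase recorded.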

Felis catus [4] = species on record: Felis catus; experiment: Compound was evaluated for inotropic activity in cat papillary muscles at concentration of (10e -4)M; assay type: functional, Muscle tissue; how it was run: as §2
Canis familiaris [5] = experiment: Evaluated for percent increase in heart rate in anesthetized dogs; assay type: functional, Canis lupus familiaris; how it was run: as §1
Canis familiaris [6] = experiment: Compound was tested for cardiovascular profile in conscious dogs at dose of 500 ug/kg po; assay type: functional, Canis lupus familiaris, Heart
How it was run: (§3)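 Conscious, chronically instrumented dogs fasted 18 h; drug or lactose placebo given orally in 000 gelatin capsules. Contractility index was LV dP/dt60 (first derivative of left ventricular pressure at 60 mmHg); heart rate and LV systolic pressure also monitored.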

Felis catus [7] = species on record: Felis catus; experiment: Compound was evaluated for inotropic activity in cat papillary muscles at concentration of (10e -6)M; assay type: functional, Papillary muscle; how it was run: as §2
Felis catus [8] = species on record: Felis catus; experiment: Compound was evaluated for inotropic activity in cat papillary muscles at concentration of (10e-5) M; assay type: functional, Papillary muscle; how it was run: as §2
Canis familiaris [9] = experiment: Percent increase in contractility by administration of 500 ug/kg in conscious dog model; assay type: functional, Canis lupus familiaris
How it was run: as §3, with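 “monitored. Peak response generally taken 150 min post-dose; mean ± SEM of four experiments.” for “monitored.”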

[10] = Oral bioavailability determined in dog; assay type: ADME, organism-based, Canis lupus familiaris; settings: in vivo
[11] = Half-life measured by the effect on contractility after oral administration of 25 ug/kg in dog; settings: in vivo, 0.025 mg/kg
Half-life in dog = settings: in vivo
Canis familiaris [12] = experiment: Compound was tested for cardiovascular profile in conscious dogs at dose of 25 ug/kg po
Canis familiaris [13] = experiment: Compound was evaluated for percent decrease in maximum arterial blood pressure in anesthetized dogs; assay type: functional, Canis lupus familiaris, Artery; parameters: scale not given: the % may be the effect or the level left
How it was run: as §1, with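 “Mongrel dogs of either sex (7–14 kg), pentobarbital-anesthetized (35 mg/kg iv), ventilated, kept at 37–38 °C. Right” for “Right”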

Canis familiaris [14] = experiment: Compound was evaluated for percent increase in heart rate in anesthetized dogs; assay type: functional, Canis lupus familiaris
How it was run: as §1, with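 “Mongrel dogs of either sex (7–14 kg), pentobarbital-anesthetized (35 mg/kg iv), ventilated, kept at 37–38 °C. Right” for “Right”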

Canis familiaris [15] = experiment: Compound was tested for cardiovascular profile in conscious dogs at dose of 50 ug/kg po
Canis familiaris [16] = experiment: Compound was tested for cardiovascular profile in conscious dogs at dose of 100 ug/kg po
Felis catus [17] = species on record: Felis catus; experiment: Compound was evaluated for inotropic activity in cat papillary muscles at concentration of (10e-6) M; assay type: functional, Papillary muscle; how it was run: as §2
Canis familiaris [18] = experiment: Compound was tested for cardiovascular profile in conscious dogs at dose of 400 ug/kg po

SMILES | Decrease (Canis familiaris [1]) | ED50 (Canis familiaris [2]) | Contractile force (% of control) (Felis catus [4]) | Increase (Canis familiaris [5]) | further results
CC(=O)Nc1ccc(C2=NNC(=O)CC2)cc1 | 6% | 0.0116 mg/kg | 141% | 5% | Contractility (% of control) (Felis catus [3]): 128%; Percent of control (Canis familiaris [6]): 132%
O=C1CCC(c2ccc3c(c2)CCC(=O)N3)=NN1 | 8.7% | 0.0033 mg/kg | 154% | 18.5% | Contractility (% of control) (Felis catus [3]): 156%; Control (Felis catus [7]): 150%; Percent of control (Canis familiaris [6]): 157%
O=C1CCC(c2ccc(-n3ccnc3)cc2)=NN1 [IMAZODAN] | 18% | 0.046 mg/kg | 173% | 9.5% | Contractility (% of control) (Felis catus [3]): 147%
CN1N=C(c2ccc3c(c2)CC(=O)N3)CCC1=O | 7% | 0.271 mg/kg |  | 11% | 
Cc1[nH]c(=O)c(C#N)cc1-c1ccncc1 [MILRINONE] | 8% | 0.037 mg/kg | 158% | 9% | Control (Felis catus [8]): 148%; Increase (Canis familiaris [9]): 62%; Percent of control (Canis familiaris [6]): 162%
CC1(C)Cc2cc(C3=NNC(=O)CC3)ccc2NC1=O | 3% | 0.021 mg/kg |  | 8.5% | Percent of control (Canis familiaris [6]): 116%
CCCC1(C)C(=O)Nc2ccc(C3=NNC(=O)CC3)cc21 (stereo not drawn) | 9.6% | 0.0198 mg/kg |  | 9.3% | 
O=C1CCC(c2ccc3c(c2)CCCN3)=NN1 | 12% | 0.257 mg/kg |  | 37% | 
CCC1(C)C(=O)Nc2ccc(C3=NNC(=O)CC3C)cc21 (stereo not drawn) | 20% | 0.0148 mg/kg |  | 11% | 
CC1(C)CC(=O)Nc2ccc(C3=NNC(=O)CC3)cc21 | 15% | 0.086 mg/kg |  | 5.9% | Percent of control (Canis familiaris [6]): 133%
CC1(C)C(=O)Nc2ccc(C3=NNC(=O)CC3)cc21 [INDOLIDAN] | 15.2% | 0.0068 mg/kg | 169% | 11.8% | bioavailability [10]: 100%; Contractility (% of control) (Felis catus [3]): 164%; Control (Felis catus [7]): 134%; half-life [11]: > 8 h; half-life (Half-life in dog): 14 h; Control (Canis familiaris [12]): 151%
CCC1C(=O)Nc2ccc(C3=NNC(=O)CC3)cc21 (stereo not drawn) | 12% | 0.071 mg/kg |  | 18% | 
CC1CC(=O)NN=C1c1ccc2c(c1)C(C)(C)C(=O)N2 (stereo not drawn) |  | 0.0032 mg/kg |  |  | Control (Canis familiaris [13]): 26%; Control (Canis familiaris [14]): 16%; Control (Canis familiaris [15]): 150%
CN1C(=O)CCc2cc(C3=NNC(=O)CC3)ccc21 | 21% | 0.0124 mg/kg |  | 26% | Control (Canis familiaris [16]): 134%
CC1C(=O)Nc2ccc(C3=NNC(=O)CC3)cc21 (stereo not drawn) | 21.8% | 0.0096 mg/kg |  | 8% | Control (Canis familiaris [12]): 141%
Cc1cc2c(cc1C1=NNC(=O)CC1)C(C)(C)C(=O)N2 | 0.5% | 0.04 mg/kg |  | 7.9% | 
CC(=O)Nc1ccc(C2=NNC(=O)CC2C)cc1 (stereo not drawn) | 16.6% | 0.002 mg/kg | 216% | 11.7% | Control (Felis catus [8]): 183%; Control (Felis catus [17]): 167%; Control (Canis familiaris [12]): 170%
CN1C(=O)C(C)(C)c2cc(C3=NNC(=O)CC3)ccc21 | 13% | 0.052 mg/kg |  | 8% | 
CCC1(CC)C(=O)Nc2ccc(C3=NNC(=O)CC3)cc21 | 7.5% | 0.741 mg/kg |  | 8.9% | 
O=C1CCC(c2ccc3c(c2)CCCC(=O)N3)=NN1 | 18% | 0.0052 mg/kg | 139% | 12% | Contractility (% of control) (Felis catus [3]): 137%; Control (Felis catus [7]): 121%; Percent of control (Canis familiaris [6]): 131%
Cc1cc(C2=NNC(=O)CC2)cc2c1NC(=O)C2(C)C | 17% | 0.0095 mg/kg |  | 8.5% | 
CC1CC(c2ccc3c(c2)C(C)(C)C(=O)N3)=NNC1=O (stereo not drawn) | 20% | 0.015 mg/kg |  | 13% | 
CC1CC(=O)NN=C1c1ccc2c(c1)C(C)(C)C(=O)N2C (stereo not drawn) | 26% | 0.0044 mg/kg |  | 21.4% | 
O=C1CCC(c2ccc3c(c2)CC(=O)N3)=NN1 | 4.3% | 0.024 mg/kg | 152% | 5.6% | Contractility (% of control) (Felis catus [3]): 147%; Control (Felis catus [7]): 116%; Percent of control (Canis familiaris [6]): 164%
CCC1(C)C(=O)Nc2ccc(C3=NNC(=O)CC3)cc21 (stereo not drawn) | 3.1% | 0.022 mg/kg |  | 2% | Control (Canis familiaris [18]): 149%
